PubChem BioAssay
Activity calls are given as the source filed them.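 How the source made its calls, unless noted: active means inhibition at or above 50% relative to wild type and mutant plate controls; inactive means inhibition below 50%.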

What was measured:
[1] = inhibitors of TNFa-induced NFkB p65 translocation, primary screen, imaging, HUVEC, MLSMR starter and 10KST1 sets (AID 438;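 active means inhibition above 20% together with a positive visual image hit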;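 further: compound added about 3h40 before a 20 min TNFalpha stimulation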;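 on inhibition: signal is the nuclear over cytoplasmic p65 intensity ratio per well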); details: HUVEC TNFa-induced p65 nuclear translocation; cell count: measured here: nuclei count (cytotoxicity indicator), at 2.08 µM; inhibition: at 2 µM, stronger effect = higher value, 0% TNFa-plus-vehicle, 100% no-TNFa wells
[2] = inhibitors of E-selectin induction by TNFa, primary screen, imaging, HUVEC, immunofluorescence, MLSMR starter and 10KST1 sets (AID 487;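 active means visually confirmed hit in the image check and inhibition above 20%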;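 on inhibition: signal is fraction of cell area covered by stained E-selectin grains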;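 on nuclei count: 100% = median nuclei count of all wells on the same plate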); details: HUVEC TNFalpha-induced E-selectin immunofluorescence imaging, at 2 µM; inhibition: stronger effect = higher value; nuclei count: measured here: cell number, toxicity
[3] = DUSP6 inhibitors restoring Erk phosphorylation by chemical complementation, primary imaging in DUSP6-transfected HeLa (AID 609;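 active means compounds giving at least 50% inhibition in the cell-based MKP-3 phosphatase rescue imaging test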;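 on inhibition: phospho-Erk level distribution per well compared with pooled transfected vehicle control wells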); details: HeLa MKP-3 transfected, phospho-Erk imaging KS statistic, at 10 µM, cells stimulated with TPA for 15 min
[4] = molecular target: Dual specificity protein phosphatase 6 (Homo sapiens) (UniProt Q16828); assay: as above; details: HeLa MKP-3 transfected, phospho-Erk imaging KS statistic; at 10 µM; stronger effect = higher value; cells stimulated with TPA for 15 min
Dual specificity protein phosphatase 6 (Homo sapiens), sequence (Q16828 whole entry, looked up): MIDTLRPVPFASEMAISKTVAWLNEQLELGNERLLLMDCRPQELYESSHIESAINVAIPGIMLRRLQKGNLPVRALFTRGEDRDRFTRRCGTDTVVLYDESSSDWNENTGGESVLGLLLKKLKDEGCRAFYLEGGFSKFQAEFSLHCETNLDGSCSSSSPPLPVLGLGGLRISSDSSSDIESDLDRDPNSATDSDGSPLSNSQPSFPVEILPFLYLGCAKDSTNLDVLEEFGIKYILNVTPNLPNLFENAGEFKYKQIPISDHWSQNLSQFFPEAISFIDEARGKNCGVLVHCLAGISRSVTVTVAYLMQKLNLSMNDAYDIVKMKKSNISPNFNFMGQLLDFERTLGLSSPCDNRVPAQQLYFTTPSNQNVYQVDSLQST

[5] = molecular target: Voltage-gated potassium channel subunit beta-2 (Rattus norvegicus) (UniProt P62483); assay: KvBeta enzyme negative modulators, primary screen, biochemical, NADPH fluorescence (AID 622;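 active means fluorescence slope higher than the sample average by over 3 SD, cut at about -0.22 in these data, passing the limit was not always enough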;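 further: slope of raw intensity against log time taken from 70 to 1610 s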); details: recombinant KvBeta, 4-cyanobenzaldehyde reduction, at 10 µM, stronger effect = higher value
Voltage-gated potassium channel subunit beta-2 (Rattus norvegicus), sequence (P62483 whole entry, looked up): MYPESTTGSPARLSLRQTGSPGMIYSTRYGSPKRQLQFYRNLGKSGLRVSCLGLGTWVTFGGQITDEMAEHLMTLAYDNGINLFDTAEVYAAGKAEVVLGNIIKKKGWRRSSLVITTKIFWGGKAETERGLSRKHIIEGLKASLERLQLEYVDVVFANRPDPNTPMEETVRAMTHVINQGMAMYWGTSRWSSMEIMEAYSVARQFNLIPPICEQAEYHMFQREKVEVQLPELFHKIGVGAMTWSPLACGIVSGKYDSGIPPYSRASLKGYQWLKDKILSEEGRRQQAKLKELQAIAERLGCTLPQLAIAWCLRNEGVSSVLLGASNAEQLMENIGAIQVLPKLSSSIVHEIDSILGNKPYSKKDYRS

[6] = molecular target: Voltage-gated potassium channel subunit beta-2 (Rattus norvegicus) (UniProt P62483); assay: KvBeta positive modulators, primary screen, biochemical, NADPH fluorescence (AID 623;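 active means NADPH fluorescence slope more negative than the mean of all samples by about 3 SD, 99.7% confidence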;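 further: fluorescence intensity change per second fitted from 20 to 320 s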); details: Recombinant KvBeta, NADPH fluorescence decrease slope, 10 min; at 10 µM; stronger effect = lower value
[7] = molecular target: Muscarinic acetylcholine receptor M4 (Homo sapiens) (UniProt P08173); assay: compounds altering M4/GIRK thallium flux, either direction, primary screen, M4 allosteric agonist project, cell-based, HEK293 M4/GIRK, BTC-AM (AID 625;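 active means fluorescence slope after compound addition differing from the mean of all tested samples at 99.7% confidence, mostly higher but some lower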;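 further: thallium influx through GIRK channels coupled to M4 in HEK293 cells with BTC-AM dye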); details: at 10 µM, actives lie on both sides
Muscarinic acetylcholine receptor M4 (Homo sapiens), sequence (P08173 whole entry, looked up): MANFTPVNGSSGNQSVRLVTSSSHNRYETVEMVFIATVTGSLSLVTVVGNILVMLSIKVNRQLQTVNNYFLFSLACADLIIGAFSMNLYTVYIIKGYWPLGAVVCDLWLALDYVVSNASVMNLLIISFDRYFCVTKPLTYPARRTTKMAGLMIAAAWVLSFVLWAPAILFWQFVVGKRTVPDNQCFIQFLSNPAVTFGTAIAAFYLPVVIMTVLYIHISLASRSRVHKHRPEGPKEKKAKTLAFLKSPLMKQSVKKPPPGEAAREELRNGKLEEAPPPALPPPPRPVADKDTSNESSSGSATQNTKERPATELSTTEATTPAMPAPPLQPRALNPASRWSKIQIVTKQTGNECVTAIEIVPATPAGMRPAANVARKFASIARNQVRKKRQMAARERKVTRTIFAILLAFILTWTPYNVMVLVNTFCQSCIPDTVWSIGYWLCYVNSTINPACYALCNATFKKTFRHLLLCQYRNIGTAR
Procedure, shortened: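 Material – HEK293 cells with M4 receptor and GIRK channels · Buffer or medium – pH 7.3 thallium assay buffer · Doses – one dose, 10 µM final · Timing – cells overnight at 37 °C, BTC-AM loading 1 h, reads 2 min total · Measured by – kinetic fluorescence with BTC-AM dye · Controls – carbachol and DMSO controls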

[8] = inhibitors of larval lipid processing in zebrafish, primary screen, whole organism, PED6 fluorescence, gall bladder and intestine (AID 686;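 active means a full or partial loss of lipid-probe fluorescence in the fish gall bladder, intestine or both, judged by eye; inactive means no fluorescence loss, or compound toxic to the fish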;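 further: larvae 5 to 7 days old with five fish per well; signal comes from phospholipase A2 cleavage of quenched PED6 carried via bile; overnight exposure to compound and PED6 before scoring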); details: Zebrafish larvae PED6 lipid processing, fluorescence scoring; screened at 20 µM (by protocol)
Procedure, shortened: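 system = live zebrafish larvae aged 5-7 days, whole organism | probe or stimulus = ingested quenched lipid PED6 at 100 nM | doses = 20 µM single dose | timing = overnight exposure | detection = fluorescence microscopy with visual scoring of gall bladder and intestine | read-out = visual per-well fluorescence inhibition score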

[9] = inhibitors of Chlamydomonas gravitaxis, primary screen, whole organism, Chlamydomonas reinhardtii, WT vs cilia-less mutant, absorbance, 96-well (AID 463189); details: OD600 absorbance, 2 days, at 10 µM, stronger effect = higher value;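 further: 0% = wild type cc124 cells in DMSO and 100% = ciliumless bld1 mutant cells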
[10] = measured here: cell density z-score
[11] = measured here: nuclear c-Myc green intensity z-score
[12] = measured here: nuclear pErk red intensity z-score, stronger effect = higher value

Compound	cell count [1]	inhibition [1]	inhibition [2]	nuclei count [2] [%]	z-score [3, 10]	z-score [3, 11]	z-score [3, 12]	inhibition [4]	fluorescence slope [5]	NADPH fluorescence slope [6]	fluorescence slope [7]	outcome [8]	inhibition [9]
CCCCN(C(=O)CCC(=O)O)C1CC(=O)N(c2ccc(OCCC)cc2)C1=O (centres undefined)	639	5.2% (inactive)	-33% (inactive)	116	-0.992	-0.45	-0.105	-9.53% (inactive)	-0.464 (inactive)	-2.3e-05 (inactive)	0.00463 (inactive)	inactive	-0.122% (inactive)
CC(=O)c1cccc(N=C2NC(=O)C(CO)(CO)S2)c1	634	1.6% (inactive)	-12.3% (inactive)	118	-2.29	1.22	0.157	-2.09% (inactive)	-0.441 (inactive)	-4.4e-05 (inactive)	0.00557 (inactive)	inactive	-10% (inactive)
C=C(C)Cn1c(-c2ccc(OC)cc2)nc2ccccc21	377	0.8% (inactive)	-113% (inactive)	157	-0.296	-0.903	0.627	-6.86% (inactive)	-0.461 (inactive)	-0.000111 (inactive)	0.00384 (inactive)	inactive; toxic	25.6% (inactive)
CCCCCNC(=O)C(C#N)c1nc2ccccc2nc1N1CC(C)OC(C)C1 (centres undefined)	366	-5.7% (inactive)	-192% (inactive)	130	1.56	-0.566	-0.352	19.4% (inactive)	-0.482 (inactive)	-8.1e-05 (inactive)	0.00502 (inactive)	inactive	-1.81% (inactive)
Cc1cc(CCC(=O)O)c(C)cc1CCC(=O)O	593	0.2% (inactive)	-64.2% (inactive)	149	0.485	1.16	-0.56	5.35% (inactive)	-0.452 (inactive)	-0.000105 (inactive)	0.00588 (inactive)	inactive	1.89% (inactive)
COc1cccc(C2CC(c3ccccc3Cl)n3nc(N)nc3N2)c1 (centres undefined)	399	-1.4% (inactive)	-136% (inactive)	131	0.0849	1.44	-0.355	24.4% (inactive)	-0.464 (inactive)	-7.1e-05 (inactive)	0.00588 (inactive)	inactive	29.4% (inactive)
Cc1nn(CC(N)=O)c(=O)c2ccccc12	579	-2.9% (inactive)	-62.8% (inactive)	142	2.22	-0.838	0.00121	10.9% (inactive)	-0.485 (inactive)	-0.00011 (inactive)	0.00427 (inactive)	inactive	-4.61% (inactive)
N#Cc1nc(-c2cccs2)oc1NCc1ccc2c(c1)OCO2	624	-4.4% (inactive)	-132% (inactive)	157	-0.376	-0.933	0.595	7.83% (inactive)	-0.404 (inactive)	-1.3e-05 (inactive)	0.00406 (inactive)	inactive	30.7% (inactive)
CCc1[nH]c(=O)c(C#N)c2c1CCCC2	388	-8.1% (inactive)	-57.4% (inactive)	173	-0.973	0.856	2.79	-12.6% (inactive)	-0.495 (inactive)	-0.000126 (inactive)	0.00393 (inactive)	inactive	26.8% (inactive)
CCCCSc1nc(O)c(C2OC(=O)c3c2ccc(OC)c3OC)c(=O)n1C (centres undefined)	559	1.9% (inactive)	57.7% (active)	95.8	-2.21	-0.0853	0.751	9.91% (inactive)	-0.372 (inactive)	-2.3e-05 (inactive)	0.00535 (inactive)	inactive	32.4% (inactive)
CCC(NC(=O)NC1=NCCS1)(C(F)(F)F)C(F)(F)F	772	2.9% (inactive)	-60% (inactive)	150	0.622	-0.646	0.179	20.2% (inactive)	-0.433 (inactive)	-7.2e-05 (inactive)	0.00527 (inactive)	inactive	-2.29% (inactive)
O=C1C2ON(c3ccccc3)C(c3cccnc3)C2C(=O)N1Cc1ccccc1 (centres undefined)	620	-11% (inactive)	-48.8% (inactive)	177	0.802	0.656	-1.11	2.71% (inactive)	-0.512 (inactive)	-5.7e-05 (inactive)	0.00545 (inactive)	inactive	-1.68% (inactive)
Cn1c(=O)c2c(nc(N3CCC(C(N)=O)CC3)n2CCSc2nc3ccccc3s2)n(C)c1=O	657	-10.1% (inactive)	-52% (inactive)	183	0.335	0.459	-0.422	7.42% (inactive)	-0.431 (inactive)	-6.4e-05 (inactive)	0.00515 (inactive)	inactive	21.2% (inactive)
